Assay results as given in ChEMBL document CHEMBL1130123, “Optimization of 3-(1H-indazol-3-ylmethyl)-1,5-benzodiazepines as potent, orally active CCK-A agonists” (J Med Chem, 1997).

Assays:
Mus musculus [1] = assay: Intraperitoneal dose that produces a half maximal response in mouse gall bladder emptying assay (in vivo); assay type: functional; conditions: ip
Mus musculus [2] = assay: Peroral dose that produces a half maximal response in mouse gall bladder emptying assay (in vivo); assay type: functional; conditions: po
[3] = Total body clearance at an intravenous dose of 6.3 mg/kg in rat; assay type: ADME, organism-based; design: dose 6.3 mg/kg, route intravenous; conditions: in vivo
[4] = Oral bioavailability in Long-Evans rats at an peroral dose of 6.2 mg/kg; assay type: ADME, organism-based; conditions: rat, in vivo
Rattus norvegicus [5] = assay: (§1) Maximal response at 0.5 umol/kg intraperitoneal dose; assay type: functional
[6] = Maximum concentration at an peroral dose of 6.2 mg/kg in rat; assay type: ADME, organism-based; design: dose 6.2 mg/kg, route oral; conditions: in vivo, po
[7] = Oral bioavailability in Long-Evans rats at an intravenous dose of 6.3 mg/kg; Not active; assay type: ADME, organism-based; conditions: rat, in vivo
[8] = Oral bioavailability in Long-Evans rats at an intraduodenal dose of 6.6 mg/kg; assay type: ADME, organism-based; conditions: rat, in vivo, other: intraduodenal
[9] = Maximum concentration at an intravenous dose of 6.3 mg/kg; assay type: ADME, organism-based; design: dose 6.3 mg/kg, route intravenous; conditions: rat, in vivo
[10] = Volume of distribution at steady state at an intravenous dose of 6.3 mg/kg in rat; assay type: ADME, organism-based; design: dose 6.3 mg/kg, route intravenous; conditions: in vivo, read-out: Vss
Mus musculus [11] = assay: maximal response at 1 nmol/kg peroral dose; assay type: functional
[12] = Maximum concentration at an intraduodenal dose of 6.6 mg/kg in rat; assay type: ADME, organism-based; design: dose 6.6 mg/kg, route intraduodenal; conditions: in vivo
Rattus norvegicus [13] = assay: Anorectic potency in rat was tested and intraperitoneal dose that produces a half maximal response (in vivo); assay type: functional; conditions: ip
[14] = Half life period at an intravenous dose of 6.3 mg/kg in rat; assay type: ADME, organism-based; design: dose 6.3 mg/kg, route intravenous; conditions: in vivo
Mus musculus [15] = assay: Maximal response at 1 nmol/kg intraperitoneal dose; assay type: functional
Cavia porcellus [16] = organism: Cavia porcellus; assay: In vitro functional efficacy relative to CCK-8 in inducing contraction of the isolated guinea pig gallbladder (GPGB) at a 1 uM concentration.
Procedure, shortened: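 Isolated guinea pig gallbladder, ligand 1 μM, 30 min at 37 °C; maximal contraction expressed relative to CCK-8 (1 μM) = 100%; values ± 5%.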

Cavia porcellus [17] = organism: Cavia porcellus; assay: In vitro functional agonist activity in the isolated guinea pig gall bladder, concentration at which 50% of the maximal contraction observed was reported.; conditions: read-out: ED50 (the source's name)
[18] = molecular target: T1, Gastrin/cholecystokinin type B receptor (Homo sapiens, UniProt P32239); assay: In vitro for binding affinity against human cholecystokinin type B receptor.
T1 sequence (P32239 whole entry): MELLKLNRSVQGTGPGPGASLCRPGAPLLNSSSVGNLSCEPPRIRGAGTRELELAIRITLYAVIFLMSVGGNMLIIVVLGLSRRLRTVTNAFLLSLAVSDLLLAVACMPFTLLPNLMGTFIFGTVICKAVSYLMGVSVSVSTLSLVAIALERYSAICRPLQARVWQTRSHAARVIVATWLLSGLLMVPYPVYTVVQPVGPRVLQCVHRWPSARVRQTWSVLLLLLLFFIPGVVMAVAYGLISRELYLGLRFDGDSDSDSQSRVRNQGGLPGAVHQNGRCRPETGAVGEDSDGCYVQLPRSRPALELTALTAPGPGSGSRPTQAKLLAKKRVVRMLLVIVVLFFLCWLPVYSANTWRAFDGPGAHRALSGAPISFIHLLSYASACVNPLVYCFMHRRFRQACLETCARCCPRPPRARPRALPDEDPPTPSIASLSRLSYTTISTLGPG

[19] = molecular target: T2, Cholecystokinin receptor type A (Homo sapiens, UniProt P32238); assay: In vitro for binding affinity against human cholecystokinin type A receptor.
T2 sequence (P32238 whole entry): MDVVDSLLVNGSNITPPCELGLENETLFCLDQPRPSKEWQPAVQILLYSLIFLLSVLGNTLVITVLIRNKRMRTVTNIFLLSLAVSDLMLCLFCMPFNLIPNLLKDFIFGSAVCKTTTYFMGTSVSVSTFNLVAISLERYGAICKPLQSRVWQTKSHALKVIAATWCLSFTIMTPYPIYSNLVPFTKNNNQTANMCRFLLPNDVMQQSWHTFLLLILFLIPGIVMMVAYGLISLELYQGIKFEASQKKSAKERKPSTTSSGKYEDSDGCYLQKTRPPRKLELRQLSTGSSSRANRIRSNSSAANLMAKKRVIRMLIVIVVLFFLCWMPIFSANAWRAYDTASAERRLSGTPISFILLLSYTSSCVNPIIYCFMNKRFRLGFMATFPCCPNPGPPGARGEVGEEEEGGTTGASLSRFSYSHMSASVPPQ

Mus musculus [20] = assay: Maximal response at 1 nmol/kg peroral dose; assay type: functional
[21] = Half life period at an intravenous dose of 6.5 mg/kg in rat; assay type: ADME, organism-based; design: dose 6.5 mg/kg, route intravenous; conditions: in vivo
[22] = Oral bioavailability in Long-Evans rats at an peroral dose of 6.5 mg/kg; assay type: ADME, organism-based; conditions: rat, in vivo
[23] = Volume of distribution at steady state at an intravenous dose of 6.5 mg/kg in rat; assay type: ADME, organism-based; design: dose 6.5 mg/kg, route intravenous; conditions: in vivo, read-out: Vss
[24] = Total body clearance at an intravenous dose of 6.5 mg/kg in rat; assay type: ADME, organism-based; design: dose 6.5 mg/kg, route intravenous; conditions: in vivo
[25] = Maximum concentration at an intravenous dose of 6.5 mg/kg in rat; assay type: ADME, organism-based; design: dose 6.5 mg/kg, route intravenous; conditions: in vivo
[26] = Half life period at an intravenous dose of 5.5 mg/kg in rat; assay type: ADME, organism-based; design: dose 5.5 mg/kg, route intravenous; conditions: in vivo
[27] = Oral bioavailability in Long-Evans rats at an peroral dose of 6.3 mg/kg; assay type: ADME, organism-based; conditions: rat, in vivo
Mus musculus [28] = assay: as §1; assay type: functional
[29] = Total body clearance at an intravenous dose of 5.5 mg/kg in rat; assay type: ADME, organism-based; design: dose 5.5 mg/kg, route intravenous; conditions: in vivo
[30] = Maximum concentration at an peroral dose of 6.3 mg/kg in rat; assay type: ADME, organism-based; design: dose 6.3 mg/kg, route oral; conditions: in vivo, po
[31] = Volume of distribution at steady state at an intravenous dose of 5.5 mg/kg in rat; assay type: ADME, organism-based; design: dose 5.5 mg/kg, route intravenous; conditions: in vivo, read-out: Vss
[32] = Maximum concentration at an intravenous dose of 5.5 mg/kg in rat; assay type: ADME, organism-based; design: dose 5.5 mg/kg, route intravenous; conditions: in vivo

Compound	Max (Cavia porcellus [16]) [%]	EC50 (Cavia porcellus [17]) [nM]	IC50 [18] [nM]	IC50 [19] [nM]	other results
COc1ccc(N(C(=O)CN2C(=O)C(Cc3n[nH]c4ccccc34)C(=O)N(c3ccccc3)c3ccccc32)C(C)C)cc1 (stereo not given)	–	–	–	–	ED50 (Mus musculus [1]): 0.0002 µmol/kg; ED50 (Mus musculus [2]): 0.01 µmol/kg; clearance [3]: 38 mL/min/kg; bioavailability [4]: 8%; Max (Rattus norvegicus [5]): 98%; Cmax [6]: 20 ng/mL; F [7]: Not Active; bioavailability [8]: 16%; Cmax [9]: 2100 ng/mL; Vd [10]: 5.17 L/kg; Max (Mus musculus [11]): 89%; Cmax [12]: 193 ng/mL; ED50 (Rattus norvegicus [13]): 0.05 µmol/kg; half-life [14]: 2.1 h; Max (Mus musculus [15]): 97%
COc1ccc(N(C(=O)CN2C(=O)C(Cc3csc4ccccc34)C(=O)N(c3ccccc3)c3ccccc32)C(C)C)cc1 (stereo not given)	50	–	–	–	–
COc1ccc(N(C(=O)CN2C(=O)C(Cc3n[nH]c4c(F)cccc34)C(=O)N(c3ccccc3)c3ccccc32)C(C)C)cc1 (stereo not given)	90	20	1050	–	–
CC(C)(C)N(C(=O)CN1C(=O)C(Cc2n[nH]c3ccccc23)C(=O)N(c2ccccc2)c2ccccc21)c1ccccc1 (stereo not given)	90	110	–	891	–
COc1ccc(N(C(=O)CN2C(=O)C(Cc3n[nH]c4ncccc34)C(=O)N(c3ccccc3)c3ccccc32)C(C)C)cc1 (stereo not given)	90	40	11200	112	–
COc1cccc(N(C(=O)CN2C(=O)C(Cc3n[nH]c4ccccc34)C(=O)N(c3ccccc3)c3ccccc32)C(C)C)c1 (stereo not given)	90	70	191	479	–
COc1ccc(N(C(=O)CN2C(=O)C(C)(Cc3nn(C)c4ccccc34)C(=O)N(c3ccccc3)c3ccccc32)C(C)C)cc1 (stereo not given)	60	240	–	38.9	ED50 (Mus musculus [1]): 0.01 µmol/kg; Max (Mus musculus [20]): 75%; ED50 (Mus musculus [2]): 0.45 µmol/kg; Cmax [6]: 20 ng/mL; half-life [21]: 7.5 h; bioavailability [22]: 4%; Vd [23]: 11.1 L/kg; clearance [24]: 31 mL/min/kg; Cmax [25]: 3270 ng/mL
COc1ccc(N(C(=O)CN2C(=O)C(Cc3n[nH]c4cc(F)ccc34)C(=O)N(c3ccccc3)c3ccccc32)C(C)C)cc1 (stereo not given)	100	40	589	29.5	–
COc1ccc(N(C(=O)CN2C(=O)C(Cc3n[nH]c4ccccc34)C(=O)N(c3ccccc3)c3ccccc32)C2CCCC2)cc1 (stereo not given)	90	40	776	17	–
COc1ccc(N(C(=O)CN2C(=O)C(Cc3n[nH]c4ccccc34)(OC)C(=O)N(c3ccccc3)c3ccccc32)C(C)C)cc1 (stereo not given)	70	70	3630	14.5	ED50 (Mus musculus [1]): 0.0003 µmol/kg; Max (Mus musculus [20]): 72%; half-life [26]: 3.4 h; ED50 (Mus musculus [2]): 0.1 µmol/kg; bioavailability [27]: 5%; Max (Mus musculus [28]): 52%; clearance [29]: 35 mL/min/kg; Cmax [30]: 90 ng/mL; Vd [31]: 7.63 L/kg; Cmax [32]: 4900 ng/mL; Max (Mus musculus [15]): 89%
O=C1C(Cc2n[nH]c3ccccc23)C(=O)N(c2ccccc2)c2ccccc2N1CC(=O)N(c1ccccc1)C1CC1 (stereo not given)	70	20	25.1	525	–
COc1ccc(N(C(=O)CN2C(=O)C(Cc3noc4ccccc34)C(=O)N(c3ccccc3)c3ccccc32)C(C)C)cc1 (stereo not given)	80	130	174000	89.1	–
CC(C)N(C(=O)CN1C(=O)C(Cc2n[nH]c3ccccc23)C(=O)N(c2ccccc2)c2ccccc21)c1ccc(C(F)(F)F)cc1 (stereo not given)	80	230	1660	661	–
COc1ccc(N(C(=O)CN2C(=O)C(Cc3c[nH]c4ccccc34)C(=O)N(c3ccccc3)c3ccccc32)C(C)C)cc1 (stereo not given)	–	–	–	–	ED50 (Mus musculus [1]): 0.0038 µmol/kg; Max (Mus musculus [20]): 74%; ED50 (Mus musculus [2]): 0.1 µmol/kg; Max (Mus musculus [15]): 90%
CC(C)N(C(=O)CN1C(=O)C(Cc2n[nH]c3ccccc23)C(=O)N(c2ccccc2)c2ccccc21)c1ccc(F)cc1 (stereo not given)	100	60	479	138	–
